This passage reports IC50, Activity and Ratio IC50 results from ChEMBL document CHEMBL1151874, “Design and synthesis of novel hybrid benzamide-peptide histone deacetylase inhibitors” (Bioorg Med Chem Lett, 2009).

The source made the active and inactive calls. The calls are words filed in the database; no cut-off is given here. Non-standard residues stand in square brackets, D forms with d. Residues, ends and D or L forms follow the SMILES beside them. *: point of attachment. Asu = N[C@@H](CCCCCC(=O)O)C(=O)O; NH(2-NH2-phenyl) = Nc1ccccc1N*

What is called IC50 is the concentration at which inhibition is half-maximal.

One experiment has as its target Histone deacetylase 1 (Homo sapiens, UniProt Q13547). As to the kind of experiment: Inhibition of human recombinant HDAC1. In short, it runs like this:
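Enzyme source: recombinant human HDAC1. IC50 reported as mean of two experiments with standard error.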

Another experiment addresses Histone deacetylase 3 (Homo sapiens, UniProt O15379). As to the kind of experiment: Inhibition of human recombinant HDAC3. In short, it runs like this:
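Recombinant human HDAC1 or HDAC3 enzyme inhibition assay. IC50 values are means of two experiments, with standard error reported.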

For experiment [1], the target named is Histone deacetylase (Homo sapiens) (UniProt Q13547+O15379+Q9UBN7+Q92769+Q9UQL6+Q8WUI4+Q9BY41+Q96DB2+P56524+Q9UKV0+Q969S8). As to the kind of experiment: Inhibition of HDAC in human GM15850 cells assessed as effect on histone H3 acetylation at 20 uM after 48 hrs by Western blot analysis. It counts as cell-based. The essentials:
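Human lymphoblastoid line GM15850 exposed to compound at 20 µM for 48 h; endogenous histone H3 acetylation judged by western blot.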
In general terms: A western blot detects proteins with antibodies after separation by electrophoresis.

The species entered for the next experiment is Homo sapiens. As to the kind of experiment: Selectivity ratio of IC50 for human recombinant HDAC1 to IC50 for human recombinant HDAC3.
Experiment [2] in a line: Inhibition of Eimeria tenella HDAC1 assessed as [3H]acetate release by scintillation counting.

Chain of Histone deacetylase 3 (O15379 whole entry): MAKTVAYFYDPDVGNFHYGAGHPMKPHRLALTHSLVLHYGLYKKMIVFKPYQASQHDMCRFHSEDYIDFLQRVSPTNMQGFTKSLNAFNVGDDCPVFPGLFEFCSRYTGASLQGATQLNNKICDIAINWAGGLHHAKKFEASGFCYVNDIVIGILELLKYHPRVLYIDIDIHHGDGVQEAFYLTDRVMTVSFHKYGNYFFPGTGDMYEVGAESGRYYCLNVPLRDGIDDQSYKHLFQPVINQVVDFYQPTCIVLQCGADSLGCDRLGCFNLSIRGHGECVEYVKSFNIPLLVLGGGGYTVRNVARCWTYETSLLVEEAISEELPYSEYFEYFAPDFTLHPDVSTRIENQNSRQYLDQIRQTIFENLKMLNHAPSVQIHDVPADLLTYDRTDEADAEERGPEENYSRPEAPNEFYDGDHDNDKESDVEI
Chain of Histone deacetylase 1 (Q13547 whole entry): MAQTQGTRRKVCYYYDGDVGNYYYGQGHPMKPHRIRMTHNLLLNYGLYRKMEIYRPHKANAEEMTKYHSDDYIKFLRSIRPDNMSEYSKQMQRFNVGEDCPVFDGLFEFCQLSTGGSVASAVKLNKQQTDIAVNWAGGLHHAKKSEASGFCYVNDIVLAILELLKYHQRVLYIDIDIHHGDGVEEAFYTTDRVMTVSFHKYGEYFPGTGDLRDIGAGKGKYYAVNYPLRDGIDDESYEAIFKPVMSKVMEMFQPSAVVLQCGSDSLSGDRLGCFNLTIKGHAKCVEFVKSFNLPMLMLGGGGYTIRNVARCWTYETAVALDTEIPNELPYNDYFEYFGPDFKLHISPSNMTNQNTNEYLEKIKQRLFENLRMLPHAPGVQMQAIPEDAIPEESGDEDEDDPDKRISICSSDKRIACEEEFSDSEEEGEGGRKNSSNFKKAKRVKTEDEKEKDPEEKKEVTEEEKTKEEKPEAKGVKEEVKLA

Take `Nc1ccccc1NC(=O)CCCCC[C@H](NC(=O)[C@@H]1CCCN1C(=O)[C@@H](N)Cc1ccccc1)C(=O)Nc1ccccc1N`: the IC50 on Histone deacetylase 1 was found to be 7.3 µM; at Histone deacetylase 3, 3.4 µM.
Take `Nc1ccccc1NC(=O)CCCCC[C@H](NC(=O)[C@H]1CCCN1C(=O)[C@@H](N)Cc1ccccc1)C(=O)N[C@@H](Cc1ccccc1)C(=O)O`: the IC50 was 84.2 µM at Histone deacetylase 1 and 27.2 µM at Histone deacetylase 3.
In the case of `Nc1ccccc1NC(=O)CCCCC[C@@H]1NC(=O)[C@H]2CCCN2C(=O)[C@H](Cc2ccccc2)NC(=O)[C@H](Cc2ccccc2)NC1=O`, the IC50 on Histone deacetylase 1 amounted to 20.5 µM; on Histone deacetylase 3, 5.6 µM.
For `N=C(N)NCCC[C@@H]1NC(=O)CNC(=O)[C@H](CCCCCC(=O)Nc2ccccc2N)NC(=O)CNC1=O` (cyclo([Asu](NH(2-NH2-phenyl))GRG)), the result in experiment [1] was Active.
`Cc1ccc(C(=O)NCC(=O)NCCC(=O)Nc2ccccc2N)cc1`: the IC50 on Histone deacetylase 1 was found to be 83.9 µM; at Histone deacetylase 3 it was 4.3 µM. Also, the Ratio IC50 in the experiment listed under Homo sapiens turned out to be 19. Also, the result in experiment [1] was Active.
For the molecule `Cc1ccc(C(=O)N[C@@H](CCCN=C(N)N)C(=O)NCCC(=O)Nc2ccccc2N)cc1`, the IC50 at Histone deacetylase 1 turned out to be 9.2 µM; on Histone deacetylase 3, 2.2 µM.
For `CCC(=O)CCCCC[C@@H]1NC(=O)[C@H]2CCCCN2C(=O)[C@H]([C@@H](C)CC)NC(=O)[C@H](Cc2cn(OC)c3ccccc23)NC1=O` [APICIDIN], the IC50 in experiment [2] stood at 0.004 µM.
On to `N=C(N)NCCC[C@H](N)C(=O)NCC(=O)N[C@@H](CCCCCC(=O)Nc1ccccc1N)C(=O)Nc1ccccc1N`, for which the IC50 at Histone deacetylase 1 was found to be 4.7 µM; on Histone deacetylase 3, 1.3 µM. Further, in experiment [1], the result was Active.
